Experimental data: ChEMBL document CHEMBL3272166, “Quantitative structure-activity relationships in centrally acting imidazolidines structurally related to clonidine” (J Med Chem, 1977)

Legend:
Rattus norvegicus [1] = test: Hypotensive activity in iv dosed anesthetized normotensive Wistar rat assessed as maximal decrease in mean arterial pressure measured per gram of brain tissue; assay type: functional, Artery
[2] = Apparent partition coefficient, log P in octanol and 0.1 M phosphate buffer at pH 7.4; assay type: physicochemical; conditions: octanol/0.1 M phosphate buffer
Rattus norvegicus [3] = test: Hypotensive activity in iv dosed anesthetized normotensive Wistar rat assessed as maximal decrease in mean arterial pressure; assay type: functional, Artery; conditions: for ED30: Rattus norvegicus, Wistar, Artery, iv
How it was run: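 Male Wistar rats (190-220 g) anaesthetised with pentobarbitone sodium 75 mg/kg ip, kept at 37 ± 1 °C, ventilated and heparinised. Carotid arterial pressure recorded; animals outside 100–150 mmHg after ~20 min equilibration discarded. Graded iv doses in saline, with randomised agents and doses and one rat per experiment. Log-dose–response curves of maximal fall in mean pressure gave the dose (μmol/kg) for a 30% decrease (ED30).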

Rattus norvegicus [4] = test: Hypotensive activity in iv dosed anesthetized normotensive Wistar rat assessed as 30% decrease in mean arterial pressure; conditions: Artery

Cl.c1ccc(NC2=NCCN2)cc1
log(1/ED30) (Rattus norvegicus [1]): -0.42 | logD [2]: -1.92 | log(1/ED30) (Rattus norvegicus [3]): -2.1 | ED30 (Rattus norvegicus [3]): 25 mg/kg

Cc1cccc(C)c1N=C1NCCN1.Cl
log(1/ED30) (Rattus norvegicus [1]): 2.14 | logD [2]: -1.54 | log(1/ED30) (Rattus norvegicus [3]): 0.85 | ED30 (Rattus norvegicus [3]): 0.032 mg/kg

Cl.Fc1cccc(F)c1N=C1NCCN1
log(1/ED30) (Rattus norvegicus [1]): -0.22 | logD [2]: -0.16 | log(1/ED30) (Rattus norvegicus [3]): -0.29 | ED30 (Rattus norvegicus [3]): 0.6 mg/kg

Cl.O=[N+]([O-])c1cc(Cl)c(N=C2NCCN2)c(Cl)c1
log(1/ED30) (Rattus norvegicus [1]): -1.68 | logD [2]: 1.92 | log(1/ED30) (Rattus norvegicus [3]): -0.34 | ED30 (Rattus norvegicus [3]): 4.5 mg/kg

Cc1cc(Cl)cc(Cl)c1N=C1NCCN1.Cl
log(1/ED30) (Rattus norvegicus [1]): 0.4 | logD [2]: 0.47 | log(1/ED30) (Rattus norvegicus [3]): 0.57 | ED30 (Rattus norvegicus [3]): 0.079 mg/kg

Cl.Clc1ccc(Cl)c(N=C2NCCN2)c1
log(1/ED30) (Rattus norvegicus [1]): 0.03 | logD [2]: 0.65 | log(1/ED30) (Rattus norvegicus [3]): 0.32 | ED30 (Rattus norvegicus [3]): 0.15 mg/kg

Cl.Fc1cccc(Cl)c1N=C1NCCN1
log(1/ED30) (Rattus norvegicus [1]): 1.13 | logD [2]: 0.52 | log(1/ED30) (Rattus norvegicus [3]): 1.47 | ED30 (Rattus norvegicus [3]): 0.0125 mg/kg

Cc1cc(Cl)cc(C)c1N=C1NCCN1.Cl
log(1/ED30) (Rattus norvegicus [1]): 0.54 | logD [2]: -0.62 | log(1/ED30) (Rattus norvegicus [3]): 0.04 | ED30 (Rattus norvegicus [3]): 0.24 mg/kg

Cl.Clc1ccc(N=C2NCCN2)c(Cl)c1
log(1/ED30) (Rattus norvegicus [1]): 0.58 | logD [2]: 0.29 | log(1/ED30) (Rattus norvegicus [3]): 0.68 | ED30 (Rattus norvegicus [3]): 0.061 mg/kg

Cl.Clc1cc(Br)cc(Cl)c1N=C1NCCN1
logD [2]: 1.97 | log(1/ED30) (Rattus norvegicus [3]): 1.03 | ED30 (Rattus norvegicus [3]): 0.06 mg/kg

Cl.Clc1cccc(N=C2NCCN2)c1Cl
log(1/ED30) (Rattus norvegicus [1]): 1.13 | logD [2]: 0.57 | log(1/ED30) (Rattus norvegicus [3]): 1.37 | ED30 (Rattus norvegicus [3]): 0.013 mg/kg

Cc1cc(Cl)ccc1N=C1NCCN1.Cl
log(1/ED30) (Rattus norvegicus [1]): 0.8 | logD [2]: -1.06 | log(1/ED30) (Rattus norvegicus [3]): -0.05 | ED30 (Rattus norvegicus [3]): 0.275 mg/kg

Cc1cc(Br)cc(C)c1N=C1NCCN1.Cl
log(1/ED30) (Rattus norvegicus [1]): -0.1 | logD [2]: -0.28 | log(1/ED30) (Rattus norvegicus [3]): -0.36 | ED30 (Rattus norvegicus [3]): 0.7 mg/kg

Cl.Clc1ccccc1N=C1NCCN1
log(1/ED30) (Rattus norvegicus [1]): 0.67 | logD [2]: -0.67 | log(1/ED30) (Rattus norvegicus [3]): 0.15 | ED30 (Rattus norvegicus [3]): 0.17 mg/kg

Cc1cc(C)c(N=C2NCCN2)c(C)c1.Cl
log(1/ED30) (Rattus norvegicus [1]): 0.98 | logD [2]: -1.28 | log(1/ED30) (Rattus norvegicus [3]): -0.07 | ED30 (Rattus norvegicus [3]): 0.28 mg/kg

Cl.Clc1cccc(Cl)c1NC1=NCCN1 [CLONIDINE HYDROCHLORIDE]
ED30 (Rattus norvegicus [4]): 0.0027 mg/kg | log(1/ED30) (Rattus norvegicus [1]): 1.78 | log(1/ED30) (Rattus norvegicus [3]): 2.14

Cc1cc(C)c(N=C2NCCN2)c(Cl)c1.Cl
log(1/ED30) (Rattus norvegicus [1]): 0.83 | logD [2]: -0.36 | log(1/ED30) (Rattus norvegicus [3]): 0.52 | ED30 (Rattus norvegicus [3]): 0.08 mg/kg

Cl.Clc1cccc(Br)c1N=C1NCCN1
ED30 (Rattus norvegicus [4]): 0.0029 mg/kg | log(1/ED30) (Rattus norvegicus [1]): 1.72 | logD [2]: 0.87 | log(1/ED30) (Rattus norvegicus [3]): 2.22

Cc1ccc(N=C2NCCN2)c(C)c1.Cl
log(1/ED30) (Rattus norvegicus [1]): 0.86 | logD [2]: -1.66 | log(1/ED30) (Rattus norvegicus [3]): -0.56 | ED30 (Rattus norvegicus [3]): 0.81 mg/kg

COc1cc(Cl)c(N=C2NCCN2)c(Cl)c1.Cl
log(1/ED30) (Rattus norvegicus [1]): -0.82 | logD [2]: 0.15 | log(1/ED30) (Rattus norvegicus [3]): -0.78 | ED30 (Rattus norvegicus [3]): 2 mg/kg

Cc1cc(Cl)c(N=C2NCCN2)c(Cl)c1.Cl
log(1/ED30) (Rattus norvegicus [1]): 0.87 | logD [2]: 0.73 | log(1/ED30) (Rattus norvegicus [3]): 1.22 | ED30 (Rattus norvegicus [3]): 0.021 mg/kg

Cc1ccccc1N=C1NCCN1.Cl
log(1/ED30) (Rattus norvegicus [1]): 0.91 | logD [2]: -1.82 | log(1/ED30) (Rattus norvegicus [3]): -0.67 | ED30 (Rattus norvegicus [3]): 0.99 mg/kg

Cc1ccc(N=C2NCCN2)c(Cl)c1.Cl
log(1/ED30) (Rattus norvegicus [1]): 1.07 | logD [2]: -0.48 | log(1/ED30) (Rattus norvegicus [3]): 0.68 | ED30 (Rattus norvegicus [3]): 0.053 mg/kg

Brc1cc(Br)c(N=C2NCCN2)c(Br)c1.Cl
log(1/ED30) (Rattus norvegicus [1]): -0.65 | logD [2]: 2.24 | log(1/ED30) (Rattus norvegicus [3]): 0.28 | ED30 (Rattus norvegicus [3]): 0.58 mg/kg

Cl.Clc1cc(Cl)c(N=C2NCCN2)c(Cl)c1
ED30 (Rattus norvegicus [3]): 0.021 mg/kg

Cc1cccc(Cl)c1N=C1NCCN1.Cl
log(1/ED30) (Rattus norvegicus [1]): 1.57 | logD [2]: -0.57 | log(1/ED30) (Rattus norvegicus [3]): 1.12 | ED30 (Rattus norvegicus [3]): 0.019 mg/kg

Brc1cccc(Br)c1N=C1NCCN1.Cl
log(1/ED30) (Rattus norvegicus [1]): 1.4 | logD [2]: 1.21 | log(1/ED30) (Rattus norvegicus [3]): 2.04 | ED30 (Rattus norvegicus [3]): 0.0055 mg/kg
